KDM4C inh: inhibitors of GASC-1 (KDM4C) histone demethylase, primary screen, biochemical, single concentration HTS. inhibition, % at 12.5 µM. 96,000 tested, 0.15% active. GST-KDM4C 2-372, H3K9me3 peptide, LANCE TR-FRET. AID 720574, 2013;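 active means mean replicate inhibition above about 25%, with at least 55% of replicates also reaching it, limit read from the data, passing the limit was not always enough; inconclusive means only one of those two conditions met; inactive means neither condition met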
Target sequence (Q9H3R0 2-372 limits assumed): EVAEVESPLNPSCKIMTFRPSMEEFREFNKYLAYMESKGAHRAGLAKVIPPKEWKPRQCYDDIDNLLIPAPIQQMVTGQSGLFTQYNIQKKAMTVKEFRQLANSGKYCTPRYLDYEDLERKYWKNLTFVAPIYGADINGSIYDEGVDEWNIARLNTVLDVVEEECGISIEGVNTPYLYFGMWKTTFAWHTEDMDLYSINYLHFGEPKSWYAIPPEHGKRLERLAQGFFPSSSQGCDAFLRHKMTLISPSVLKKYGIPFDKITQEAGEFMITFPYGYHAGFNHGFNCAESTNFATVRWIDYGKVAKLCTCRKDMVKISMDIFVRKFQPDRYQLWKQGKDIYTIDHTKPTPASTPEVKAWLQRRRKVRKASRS
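Compound: one test concentration per compound; Material: GST-GASC-1 enzyme fragment 2-372; Amount: GASC-1 enzyme at 10 nM final in reaction; Also added: H3K9me3 peptide substrate, Fe(II), 2-oxoglutarate; Technique: LANCE TR-FRET; Times: 30 min demethylation and 1 h detection at room temperature.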
T cruzi growth-1: T. cruzi intracellular proliferation inhibitors, primary screen, cell-based, beta-gal Tulahuen parasites, NIH3T3 host, luminescence | T. cruzi beta-gal in NIH3T3, GalScreen luminescence, 90 h | inhibition, % at 8.34 µM | 77,000 tested, 5.9% active | AID 624255, 2012;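 active means mean inhibition above about 93%, with at least 55% of replicates each passing it, limit read from the data, passing the limit was not always enough; inconclusive means only one of those two conditions holds; inactive means neither condition holds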
IDH1 R132H inh: inhibitors of IDH1 R132H reductase, primary screen, biochemical, plate reader, single point; diaphorase/resazurin fluorescence, 60 min; Isocitrate dehydrogenase [NADP] cytoplasmic (Homo sapiens), O75874; 70,000 tested, 0.18% active; inhibition, % at 10 µM; in the data active means inhibition above about 34%; inconclusive means no clear call, values can overlap the other calls; inactive means below about 11%;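 further: 0% = DMSO and 100% = no enzyme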
Pf Dd2 inh: P. falciparum Dd2 growth inhibitors, primary screen, SYBR Green fluorescence, single dose replicates | 72 h; hits give low values | activity change, % at 10 µM | 94,000 tested, 2.3% active | AID 1159554, 2015; in the data active means activity change below about -80%; inconclusive means no clear call, values can overlap the other calls
T cruzi growth-2: T. cruzi intracellular proliferation inhibitors, confirmation, cell-based, NIH3T3 host, beta-gal parasite, luminescence, cherry-pick | shares compounds with T cruzi growth-1 | T. cruzi beta-gal in NIH3T3, GalScreen luminescence, 90 h | inhibition, % at 8.35 µM | 5,600 tested, 72% active;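 active means mean replicate inhibition above about 95% and at least 55% of replicates individually reaching it, limit read from the data; inconclusive means only one of the two criteria is met; inactive means neither criterion is met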
T cruzi growth-3: inhibitors of intracellular T. cruzi replication, confirmation, NIH3T3 host cells, beta-gal parasites, cherry-pick, set 2; inhibition, % at 2.09 µM; T. cruzi beta-gal in NIH3T3, GalScreen luminescence, 90 h; shares compounds with T cruzi growth-1; 5,600 tested, 21% active;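 active means mean inhibition above about 95%, with at least 55% of replicates also reaching it, limit read from the data; inconclusive means meets just one of the two conditions; inactive means meets neither condition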;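 further: plate controls were neutral control median for no effect and positive control median for full effect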
3T3 cytotox: cytotoxicity in mouse NIH/3T3 fibroblasts, confirmation, cytotoxicity control for T. cruzi proliferation inhibitor project, cell-based, cherry-pick, single point; shares compounds with T cruzi growth-1; NIH/3T3 viability, CellTiter-Glo ATP luminescence, 90 h; cytotoxicity (signal decrease), % at 8.35 µM; 5,600 tested, 14% active; AID 651742, 2012;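 active means mean signal decrease across replicates above about 35% based on untreated-well scatter, with enough replicates individually passing, limit read from the data; inconclusive means no rule stated though some were filed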;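 further: 0% = median of neutral control wells and 100% = median of positive control wells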
3T3 cytotox 2: NIH/3T3 fibroblast cytotoxicity, confirmation, cytotoxicity control, cell-based, cherry-pick, single point, set 2; 5,600 tested, 56% active; AID 651744, 2012; shares compounds with T cruzi growth-1; inhibition, % at 24.9 µM; NIH/3T3 viability, CellTiter-Glo ATP luminescence, 90 h;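 active means mean loss of cell viability signal at or above a set limit, and enough replicates individually reaching it; inconclusive means meets only the mean limit or only the replicate share; inactive means meets neither condition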;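 further: 0% = median of neutral control wells and 100% = median of positive control wells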
* = called active by the depositor; ? = inconclusive; nt = no result given. The list is not random: actives were taken first. Their share in the collection is about 5.8%.

SMILES	KDM4C inh	T cruzi growth-1	IDH1 R132H inh	Pf Dd2 inh	T cruzi growth-2	T cruzi growth-3	3T3 cytotox	3T3 cytotox 2
COc1ccc(NC(=O)N2CC(=O)N3[C@H](C2)[C@H](c2ccc(C#CCC4CCCC4)cc2)[C@@H]3CO)cc1	-1.0	nt	nt	-33.3	nt	nt	nt	nt
Cc1noc(C)c1NC(=O)N(C)C[C@@H]1OCCCC[C@@H](C)Oc2ccc(NC(=O)Nc3ccccc3)cc2C(=O)N([C@@H](C)CO)C[C@@H]1C	2.4	-27.7	nt	6.9	nt	nt	nt	nt
Cc1ccc(S(=O)(=O)N(C)C[C@@H]2OCCCC[C@H](C)Oc3ccc(NS(=O)(=O)c4cccs4)cc3C(=O)N([C@H](C)CO)C[C@H]2C)cc1	1.4	117.7*	-2.9	-54.7	105.0*	39.4	7.8	-2.3
C[C@H](CO)N1C[C@H](C)[C@H](CN(C)C(=O)Cc2ccncc2)Oc2cc(C3=CCCC3)ccc2S1(=O)=O	-0.6	79.9	nt	-42.0	nt	nt	nt	nt
C[C@H]1CN([C@@H](C)CO)C(=O)c2cccc(NS(=O)(=O)c3ccc(Cl)cc3)c2O[C@@H]1CN(C)S(=O)(=O)c1cn(C)cn1	0.3	38.6	1.2	-3.5	nt	nt	nt	nt
C[C@H]1CN([C@@H](C)CO)S(=O)(=O)c2ccc(C#Cc3ccc(F)cc3)cc2O[C@@H]1CN(C)C(=O)NC1CCCC1	-0.5	116.8*	nt	-80.0	101.0*	74.5	-15.5	107.3*
COc1ccc(S(=O)(=O)N(C)C[C@@H]2Oc3ncc(-c4cccc(C(F)(F)F)c4)cc3C(=O)N([C@H](C)CO)C[C@@H]2C)cc1	0.6	106.5*	-0.3	-56.1	107.0*	47.7	7.7	48.6*
COc1ccc(C(=O)O[C@H]2CC(C)=CCC3(C)CC[C@@](O)(C(C)C)[C@H]23)cc1 (some centres not stated)	nt	nt	-0.4	nt	nt	nt	nt	nt
C[C@@H]1CN([C@@H](C)CO)C(=O)CCCn2cc(nn2)CO[C@H]1CN(C)Cc1ccc(Cl)c(Cl)c1	0.6	135.1*	-2.9	8.4	77.2	73.8	-30.0	0.1
COCC(=O)Nc1ccc2c(c1)C(=O)N(C)C[C@@H](OC)[C@H](C)CN(C(=O)c1cnccn1)[C@H](C)CO2	0.2	-0.6	-0.2	9.9	nt	nt	nt	nt
O=C(c1ccc(F)cc1)N1CC[C@H]2[C@H](CO)Nc3ccc(C#Cc4ccccc4F)cc3[C@H]21	-0.2	nt	nt	-69.1	nt	nt	nt	nt
C[C@@H]1CN([C@H](C)CO)C(=O)c2cc(NC(=O)NC3CCCCC3)ccc2O[C@H]1CN(C)S(=O)(=O)c1cn(C)cn1	0.8	28.5	-0.1	23.1	nt	nt	nt	nt
COc1cccc(-c2ccc([C@H]3[C@@H](C#N)N(C(=O)Cc4ccccc4)[C@@H]3CO)cc2)c1	-4.5	97.3*	nt	-65.3	109.6*	66.8	16.9	42.9*
Cc1ccccc1S(=O)(=O)N1CCCCN2[C@H](CO)[C@H](c3ccc(-c4cccc(F)c4)cc3)[C@@H]2C1	-1.7	80.7	nt	-14.3	nt	nt	nt	nt
CCC(=O)N1CCCCN2[C@H](CO)[C@@H](c3ccc(C#Cc4ccccc4F)cc3)[C@@H]2C1	-1.7	?	nt	-13.2	100.9*	52.9	21.2	104.4*
CO[C@@H](CN(C)S(=O)(=O)c1cccc(Cl)c1)[C@@H](C)CN([C@H](C)CO)S(=O)(=O)c1cccc(Cl)c1	-2.3	90.7	-0.4	-21.9	nt	nt	nt	nt
C[C@@H]1CN([C@@H](C)CO)C(=O)Cc2cc(NC(=O)Nc3cccc4ccccc34)ccc2O[C@H]1CN(C)Cc1ccc2c(c1)OCO2	-0.9	108.9*	0.2	-7.5	110.1*	70.4	29.4	-1.9
C[C@@H]1CN([C@@H](C)CO)S(=O)(=O)c2ccc(C#Cc3ccccc3)cc2O[C@H]1CN(C)C(=O)Nc1ccc2c(c1)OCO2	-2.2	132.4*	nt	-72.8	97.6*	85.2	?	44.9*
C[C@H]1CN([C@@H](C)CO)C(=O)c2cc(NC(=O)C3CCCCC3)ccc2O[C@@H]1CN(C)Cc1ccc(-c2ccccc2)cc1	0.3	104.3*	nt	-42.4	109.0*	70.4	32.8	21.1
N#Cc1ccc(-c2ccc(C3[C@@H]4CN(C(=O)Nc5ccc(C(F)(F)F)cc5)C[C@H]3N4)cc2)cc1 (some centres not stated)	-20.5	nt	nt	?	nt	nt	nt	nt
C[C@H]1CN([C@@H](C)CO)S(=O)(=O)c2ccc(C#Cc3ccc(F)cc3)cc2O[C@@H]1CN(C)S(=O)(=O)c1cn(C)cn1	nt	122.0*	-0.4	-63.4	102.9*	100.9*	46.5*	49.4*
COc1ccc(S(=O)(=O)Nc2ccc3c(c2)C(=O)N([C@H](C)CO)C[C@@H](C)[C@H](CN(C)S(=O)(=O)c2ccc(F)cc2)OCCCC[C@@H](C)O3)cc1	-2.7	105.2*	3.3	-68.9	105.3*	58.7	10.6	13.5
C[C@@H]1CCCCO[C@@H](CN(C)C(=O)Nc2ccc3c(c2)OCO3)[C@H](C)CN([C@H](C)CO)C(=O)c2cc(NS(=O)(=O)c3ccc(Cl)cc3)ccc2O1	-0.5	?	nt	-28.8	101.4*	62.3	-17.9	6.0
Cc1ccc(-c2ccc3c(c2)O[C@H](CN(C)Cc2ccc(F)cc2)[C@@H](C)CN([C@H](C)CO)S3(=O)=O)cc1	0.3	98.4*	-0.1	-66.1	102.4*	100.0*	46.1*	104.0*
C[C@@H]1CCCCO[C@@H](CN(C)Cc2ccc3c(c2)OCO3)[C@H](C)CN([C@H](C)CO)C(=O)c2cc(NC(=O)Nc3ccc(F)cc3)ccc2O1	1.0	?	nt	-77.6	96.6*	100.3*	24.1	104.1*
Cc1ccc(S(=O)(=O)N(C)C[C@H]2Oc3c(NC(=O)c4cc(C)nn4C)cccc3C(=O)N([C@H](C)CO)C[C@@H]2C)cc1	1.5	nt	1.6	nt	nt	nt	nt	nt
COC(=O)[C@H]1[C@H](CO)[C@H]2Cn3c(ccc(C4=CCCCC4)c3=O)[C@H]2N1C(=O)C1CC1	1.2	11.6	nt	7.6	nt	nt	nt	nt
Cc1ccc(-c2nnc3c4ccccc4c(C)nn23)cc1S(=O)(=O)NCC1CCCO1 (configuration not stated)	nt	nt	0.2	nt	nt	nt	nt	nt
COc1ccc2c3c([nH]c2c1)[C@H](CO)N(Cc1ccccc1F)CC31CN(C)C1	0.0	nt	nt	-53.4	nt	nt	nt	nt
